Measurements reported in ChEMBL document CHEMBL1926550, “Synthesis and antibacterial activity of naphthyridone derivatives containing mono/difluoro-methyloxime pyrrolidine scaffolds” (2012).
≈ marks a conversion by molar mass, not a printed value.

Key:
Type in all cases: functional
Enterococcus faecalis [1] = test: Antibacterial activity against Enterococcus faecalis 09-2 after 18 hrs by two fold serial dilution method; details: 09-2, 18 h
How it was run: (§1)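 Agar two-fold serial dilution in melted Mueller-Hinton agar, final concentrations 128 down to 0.008 μg/mL. Plates inoculated with 10⁴ cfu and incubated at 35 °C for 18 h. MIC taken as the lowest concentration giving no visible growth on the plate.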

Escherichia coli [2] = test: Antibacterial activity against Escherichia coli 09-1 after 18 hrs by two fold serial dilution method; details: 09-1, 18 h; how it was run: as §1
Staphylococcus aureus [3] = test: Antibacterial activity against methicillin-resistant Staphylococcus aureus 10-3 after 18 hrs by two fold serial dilution method; details: 10-3, 18 h
How it was run: (§2)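 Agar two-fold serial dilution in melted Mueller-Hinton agar, 128 to 0.008 μg/mL. Plates inoculated with 10⁴ cfu, incubated 35 °C for 18 h. MIC taken as lowest concentration giving no visible growth on the plate.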

Enterococcus faecium [4] = test: Antibacterial activity against Enterococcus faecium 09-5 after 18 hrs by two fold serial dilution method; details: 09-5, 18 h; how it was run: as §1
Escherichia coli [5] = test: Antibacterial activity against Escherichia coli 10-3 after 18 hrs by two fold serial dilution method; details: 10-3, 18 h; how it was run: as §1
Klebsiella pneumoniae [6] = test: Antibacterial activity against Klebsiella pneumoniae 10-1 after 18 hrs by two fold serial dilution method; details: 10-1, 18 h; how it was run: as §1
Enterococcus faecalis [7] = test: Antibacterial activity against Enterococcus faecalis 09-1 after 18 hrs by two fold serial dilution method; details: 09-1, 18 h; how it was run: as §1
Streptococcus pneumoniae = test: Antibacterial activity against Streptococcus pneumoniae 10-1 after 18 hrs by two fold serial dilution method; details: 10-1, 18 h; how it was run: as §1
Staphylococcus aureus [8] = test: Antibacterial activity against methicillin-sensitive Staphylococcus aureus 10-6 after 18 hrs by two fold serial dilution method; details: 10-6, 18 h; how it was run: as §1
Pseudomonas aeruginosa [9] = test: Antibacterial activity against Pseudomonas aeruginosa 10-2 after 18 hrs by two fold serial dilution method; details: 10-2, 18 h; how it was run: as §1
[10] = system: Staphylococcus epidermidis; test: Antibacterial activity against methicillin-resistant Staphylococcus epidermidis 10-2 after 18 hrs by two fold serial dilution method; details: 10-2, 18 h; how it was run: as §2
Enterococcus faecium [11] = test: Antibacterial activity against Enterococcus faecium 09-6 after 18 hrs by two fold serial dilution method; details: 09-6, 18 h; how it was run: as §1
Staphylococcus aureus [12] = test: Antibacterial activity against methicillin-sensitive Staphylococcus aureus 10-2 after 18 hrs by two fold serial dilution method; details: 10-2, 18 h; how it was run: as §1
Enterococcus faecium [13] = test: Antibacterial activity against Enterococcus faecium 09-3 after 18 hrs by two fold serial dilution method; details: 09-3, 18 h; how it was run: as §1
Staphylococcus aureus [14] = test: Antibacterial activity against methicillin-sensitive Staphylococcus aureus 10-4 after 18 hrs by two fold serial dilution method; details: 10-4, 18 h; how it was run: as §1
Staphylococcus aureus [15] = test: Antibacterial activity against methicillin-resistant Staphylococcus aureus 10-4 after 18 hrs by two fold serial dilution method; details: 10-4, 18 h; how it was run: as §2
Escherichia coli [16] = test: Antibacterial activity against Escherichia coli ATCC 25922 after 18 hrs by two fold serial dilution method; details: ATCC 25922, 18 h; how it was run: as §1
Pseudomonas aeruginosa [17] = test: Antibacterial activity against Pseudomonas aeruginosa 10-3 after 18 hrs by two fold serial dilution method; details: 10-3, 18 h; how it was run: as §1
Staphylococcus aureus [18] = test: Antibacterial activity against methicillin-sensitive Staphylococcus aureus 10-5 after 18 hrs by two fold serial dilution method; details: 10-5, 18 h; how it was run: as §1
Klebsiella pneumoniae [19] = test: Antibacterial activity against Klebsiella pneumoniae 09-2 after 18 hrs by two fold serial dilution method; details: 09-2, 18 h; how it was run: as §1
Staphylococcus aureus [20] = test: Antibacterial activity against Staphylococcus aureus ATCC 25923 after 18 hrs by two fold serial dilution method; details: ATCC 25923, 18 h; how it was run: as §1
[21] = system: Staphylococcus epidermidis; test: Antibacterial activity against methicillin-resistant Staphylococcus epidermidis 10-1 after 18 hrs by two fold serial dilution method; details: 10-1, 18 h; how it was run: as §2
Staphylococcus aureus [22] = test: Antibacterial activity against methicillin-resistant Staphylococcus aureus 10-2 after 18 hrs by two fold serial dilution method; details: 10-2, 18 h; how it was run: as §2
Pseudomonas aeruginosa [23] = test: Antibacterial activity against Pseudomonas aeruginosa 10-1 after 18 hrs by two fold serial dilution method; details: 10-1, 18 h; how it was run: as §1
Escherichia coli [24] = test: Antibacterial activity against Escherichia coli 10-1 after 18 hrs by two fold serial dilution method; details: 10-1, 18 h; how it was run: as §1
Pseudomonas aeruginosa [25] = test: Antibacterial activity against Pseudomonas aeruginosa ATCC 27853 after 18 hrs by two fold serial dilution method; details: ATCC 27853, 18 h; how it was run: as §1
Enterococcus faecium [26] = test: Antibacterial activity against Enterococcus faecium 09-2 after 18 hrs by two fold serial dilution method; details: 09-2, 18 h; how it was run: as §1
Klebsiella pneumoniae [27] = test: Antibacterial activity against Klebsiella pneumoniae 10-3 after 18 hrs by two fold serial dilution method; details: 10-3, 18 h; how it was run: as §1
Staphylococcus aureus [28] = test: Antibacterial activity against methicillin-resistant Staphylococcus aureus 10-1 after 18 hrs by two fold serial dilution method; details: 10-1, 18 h; how it was run: as §2
Escherichia coli [29] = test: Antibacterial activity against Escherichia coli 09-2 after 18 hrs by two fold serial dilution method; details: 09-2, 18 h; how it was run: as §1
[30] = system: Staphylococcus epidermidis; test: Antibacterial activity against methicillin-sensitive Staphylococcus epidermidis 10-2 after 18 hrs by two fold serial dilution method; details: 10-2, 18 h; how it was run: as §1
Enterococcus faecium [31] = test: Antibacterial activity against Enterococcus faecium 09-4 after 18 hrs by two fold serial dilution method; details: 09-4, 18 h; how it was run: as §1
[32] = system: Staphylococcus epidermidis; test: Antibacterial activity against methicillin-sensitive Staphylococcus epidermidis 10-1 after 18 hrs by two fold serial dilution method; details: 10-1, 18 h; how it was run: as §1
Escherichia coli [33] = test: Antibacterial activity against Escherichia coli 10-2 after 18 hrs by two fold serial dilution method; details: 10-2, 18 h; how it was run: as §1
Staphylococcus aureus [34] = test: Antibacterial activity against methicillin-sensitive Staphylococcus aureus 10-1 after 18 hrs by two fold serial dilution method; details: 10-1, 18 h; how it was run: as §1
Staphylococcus aureus [35] = test: Antibacterial activity against methicillin-sensitive Staphylococcus aureus 10-3 after 18 hrs by two fold serial dilution method; details: 10-3, 18 h; how it was run: as §1
Enterococcus faecium [36] = test: Antibacterial activity against Enterococcus faecium 09-1 after 18 hrs by two fold serial dilution method; details: 09-1, 18 h; how it was run: as §1
Escherichia coli [37] = test: Antibacterial activity against Escherichia coli 09-3 after 18 hrs by two fold serial dilution method; details: 09-3, 18 h; how it was run: as §1

Structure (SMILES)	MIC (Enterococcus faecalis [1]) [µg/mL]	MIC (Escherichia coli [2]) [µg/mL]	MIC (Staphylococcus aureus [3]) [µg/mL]	MIC (Enterococcus faecium [4]) [µg/mL]	MIC (Escherichia coli [5]) [µg/mL]	MIC (Klebsiella pneumoniae [6]) [µg/mL]	MIC (Enterococcus faecalis [7]) [µg/mL]	MIC (Streptococcus pneumoniae) [µg/mL]	MIC (Staphylococcus aureus [8]) [µg/mL]	MIC (Pseudomonas aeruginosa [9]) [µg/mL]	MIC [10] [µg/mL]	MIC (Enterococcus faecium [11]) [µg/mL]	MIC (Staphylococcus aureus [12]) [µg/mL]	MIC (Enterococcus faecium [13]) [µg/mL]	MIC (Staphylococcus aureus [14]) [µg/mL]	MIC (Staphylococcus aureus [15]) [µg/mL]	MIC (Escherichia coli [16]) [µg/mL]	MIC (Pseudomonas aeruginosa [17]) [µg/mL]	MIC (Staphylococcus aureus [18]) [µg/mL]	MIC (Klebsiella pneumoniae [19]) [µg/mL]	further results
NCC1CN(c2ccc3c(=O)c(C(=O)O)cn(C4CC4)c3n2)C/C1=N\OCF (racemic)	64 (≈ 164 µM)	> 128	> 128	16 (≈ 41.1 µM)	> 128	0.5 (≈ 1.28 µM)	64 (≈ 164 µM)	0.25 (≈ 0.642 µM)	0.125 (≈ 0.321 µM)	> 128	64 (≈ 164 µM)	1 (≈ 2.57 µM)	128 (≈ 329 µM)	64 (≈ 164 µM)	0.25 (≈ 0.642 µM)	> 128	0.06 (≈ 0.154 µM)	32 (≈ 82.2 µM)	0.125 (≈ 0.321 µM)	> 128	MIC (Staphylococcus aureus [20]): 0.25 µg/mL (≈ 0.642 µM); MIC [21]: 32 µg/mL (≈ 82.2 µM); MIC (Staphylococcus aureus [22]): 64 µg/mL (≈ 164 µM); MIC (Pseudomonas aeruginosa [23]): 2 µg/mL (≈ 5.14 µM); MIC (Escherichia coli [24]): > 128 µg/mL; MIC (Pseudomonas aeruginosa [25]): 4 µg/mL (≈ 10.3 µM); MIC (Enterococcus faecium [26]): 64 µg/mL (≈ 164 µM); MIC (Klebsiella pneumoniae [27]): 4 µg/mL (≈ 10.3 µM); MIC (Staphylococcus aureus [28]): > 128 µg/mL; MIC (Escherichia coli [29]): > 128 µg/mL; MIC [30]: 32 µg/mL (≈ 82.2 µM); MIC (Enterococcus faecium [31]): 2 µg/mL (≈ 5.14 µM); MIC [32]: 16 µg/mL (≈ 41.1 µM); MIC (Escherichia coli [33]): 4 µg/mL (≈ 10.3 µM); MIC (Staphylococcus aureus [34]): 0.03 µg/mL (≈ 0.077 µM); MIC (Staphylococcus aureus [35]): 0.25 µg/mL (≈ 0.642 µM); MIC (Enterococcus faecium [36]): 64 µg/mL (≈ 164 µM); MIC (Escherichia coli [37]): > 128 µg/mL
NCC1CN(c2nc3c(cc2F)c(=O)c(C(=O)O)cn3-c2ccc(F)cc2F)C/C1=N\OCF (racemic)	32 (≈ 66.8 µM)	128 (≈ 267 µM)	64 (≈ 134 µM)	64 (≈ 134 µM)	32 (≈ 66.8 µM)	0.5 (≈ 1.04 µM)	32 (≈ 66.8 µM)	0.125 (≈ 0.261 µM)	0.125 (≈ 0.261 µM)	> 128	8 (≈ 16.7 µM)	0.5 (≈ 1.04 µM)	4 (≈ 8.34 µM)	32 (≈ 66.8 µM)	0.125 (≈ 0.261 µM)	64 (≈ 134 µM)	0.125 (≈ 0.261 µM)	32 (≈ 66.8 µM)	0.125 (≈ 0.261 µM)	> 128	MIC (Staphylococcus aureus [20]): 0.25 µg/mL (≈ 0.521 µM); MIC [21]: 4 µg/mL (≈ 8.34 µM); MIC (Staphylococcus aureus [22]): 16 µg/mL (≈ 33.4 µM); MIC (Pseudomonas aeruginosa [23]): 4 µg/mL (≈ 8.34 µM); MIC (Escherichia coli [24]): 128 µg/mL (≈ 267 µM); MIC (Pseudomonas aeruginosa [25]): 16 µg/mL (≈ 33.4 µM); MIC (Enterococcus faecium [26]): 64 µg/mL (≈ 134 µM); MIC (Klebsiella pneumoniae [27]): 4 µg/mL (≈ 8.34 µM); MIC (Staphylococcus aureus [28]): 64 µg/mL (≈ 134 µM); MIC (Escherichia coli [29]): > 128 µg/mL; MIC [30]: 32 µg/mL (≈ 66.8 µM); MIC (Enterococcus faecium [31]): 0.5 µg/mL (≈ 1.04 µM); MIC [32]: 32 µg/mL (≈ 66.8 µM); MIC (Escherichia coli [33]): 4 µg/mL (≈ 8.34 µM); MIC (Staphylococcus aureus [34]): 0.06 µg/mL (≈ 0.125 µM); MIC (Staphylococcus aureus [35]): 0.125 µg/mL (≈ 0.261 µM); MIC (Enterococcus faecium [36]): 64 µg/mL (≈ 134 µM); MIC (Escherichia coli [37]): > 128 µg/mL
